According to BindingDB's records for doi:10.1016/j.bmc.2019.03.030 (Northwestern University, 2019):

Molecular target: Sigma non-opioid intracellular receptor 1 (Homo sapiens, UniProt Q99720)
Test: Displacement of [3H]-(+)-pentazocine from sigma1 receptor (unknown origin) expressed in HEK293 cell membranes after 120 mins by microbeta scintillation counting method
Summary of the method: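 Radioligand binding run by an external screening program; sigma-1 tracer [3H]-pentazocine, sigma-2 tracer [3H]-DTG. Each compound first tested at a single 10 μM concentration. Those giving >50% inhibition were then titrated over a dose range to derive pKi.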

Sigma non-opioid intracellular receptor 1, sequence (Q99720 whole entry): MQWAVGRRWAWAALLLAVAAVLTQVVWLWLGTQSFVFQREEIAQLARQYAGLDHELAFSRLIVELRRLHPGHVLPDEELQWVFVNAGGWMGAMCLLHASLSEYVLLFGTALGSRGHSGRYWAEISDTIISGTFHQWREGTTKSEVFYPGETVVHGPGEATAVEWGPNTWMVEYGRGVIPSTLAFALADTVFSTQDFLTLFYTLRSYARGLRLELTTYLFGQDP

## O=C(c1c2c(nn1-c1ccc(F)cc1)CCC(NCc1ccc(F)cc1)C2)N1CCCCC1 (stereo unspecified)
  Ki: 16 nM
